# ChEMBL document CHEMBL2406930, “Synthesis and electrochemical and biological studies of novel coumarin-chalcone hybrid compounds” (J Med Chem, 2013)
# Calls of active or inactive are those of the source. The rule behind the calls is not given here.
# Columns and labels:
# [1] = Cytotoxicity against BAEC assessed as cell viability at 50 uM after 24 hrs by MTT assay; set-up: species or system Bos taurus; details: cattle, BAEC cells; read-out: Activity
# Outline: (§1)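 BAEC seeded at 10^4–10^5 cells/mL were grown to 60–70% confluency and exposed to compound (10–50 µM) for 24 h. Medium was then replaced and MTT added for 2 h at 37 °C. Formazan was dissolved in DMSO and read at 570 nm. Viability was taken relative to solvent-only wells, n = 3, mean ± SEM.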
# [2] = Cytotoxicity against BAEC assessed as cell viability at 20 uM after 24 hrs by MTT assay; set-up: species or system Bos taurus; details: cattle, BAEC cells; read-out: Activity; outline: as §1
# [3] = Cytotoxicity against BAEC assessed as cell viability at 10 uM after 24 hrs by MTT assay; set-up: species or system Bos taurus; details: cattle, BAEC cells; read-out: Activity; outline: as §1
# [4] = Antioxidant activity assessed as hydroxyl radical scavenging activity at 4 mM after 5 mins by ESR spectroscopy analysis
# [5] = (§2) Cytoprotective activity against peroxynitrite-induced toxicity in BAEC assessed as cell viability at 20 uM after 24 hrs by MTT assay; assay type: functional; details: Bos taurus, read-out: Activity
# Outline: (§3)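 Bovine aortic endothelial cells (BAEC) in DMEM with 10% FBS, endothelial growth supplement and no antibiotics were grown to 60–70% confluency. They were pretreated 24 h with compound at 10 or 20 µM, then washed twice with PBS. Insult was 1 mM H2O2 for 2 h, or 500 µM SIN-1 (peroxynitrite source) for 4 h. Viability was read by MTT reduction, formazan in DMSO, A570.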
# [6] = Antioxidant activity assessed as trolox equivalents of peroxyl radical scavenging activity at 0.3 to 2 uM preincubated for 15 mins by ORAC assay relative to control; assay type: functional
# Outline: (§4)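 Peroxyl radical scavenging by ORAC-FL in 75 mM sodium phosphate buffer (pH 7.4) at 37 °C. Fluorescein was 70 nM final. Compounds in methanol were tested at 0.3–2 µM for monohydroxy and 0.5–7 µM for dihydroxy derivatives, preincubated 15 min, then AAPH was added (18 mM final). Fluorescence (ex 485, em 528 nm) was read each minute for 120 min. Net AUC minus methanol blank was referenced to Trolox (0.5–2.5 µM).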
# [7] = Antioxidant activity assessed as peroxyl radical scavenging activity by ORAC assay relative to trolox; assay type: functional
# Outline: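 Fluorescein-based ORAC in 75 mM sodium phosphate buffer pH 7.4 with FL 70 nM (final). Compounds in methanol at 0.3–2 µM (monohydroxy) or 0.5–7 µM (dihydroxy) preincubated 15 min at 37 °C, then AAPH 18 mM (final) added. Fluorescence (ex 485, em 528 nm) read every 1 min for 120 min. Net AUC minus methanol blank, expressed against Trolox calibration (0.5–2.5 µM).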
# [8] = (§5) Cytoprotective activity against H2O2-induced toxicity in BAEC assessed as cell viability at 10 uM after 24 hrs by MTT assay; assay type: functional; details: Bos taurus, read-out: Activity; outline: as §3
# BAEC [9] = test: as §2; assay type: functional; details: Bos taurus; outline: as §3
# BAEC [10] = test: as §5; assay type: functional; details: Bos taurus; outline: as §3
# [11] = Antioxidant activity assessed as trolox equivalents of peroxyl radical scavenging activity at 0.7 to 7 uM preincubated for 15 mins by ORAC assay relative to control; assay type: functional; details: 0.5 to 7 uM; in the assay text read “0.5 to 7 uM” for “0.7 to 7 uM”; outline: as §4
SMILES,"viability at 24 h, 50 µM [1]","viability at 24 h, 20 µM [2]","viability at 24 h, 10 µM [3]",Activity [4],viability at 20 µM [5],Ratio [6],Ratio [7],viability at 10 µM [8],Activity (BAEC [9]),Activity (BAEC [10]),Ratio [11]
O=C(c1ccccc1)c1cc2cc(Br)cc(O)c2oc1=O,93%,101%,96%,65%,90%,8.3,,,,,
Cc1c(C)c2c(c(C)c1O)CCC(C)(C(=O)O)O2 (stereo not drawn),,,,31%,,1,,,,,
O=c1c(O)c(-c2ccc(O)c(O)c2)oc2cc(O)cc(O)c12,,,,,,,7.3,,,,
O=C(c1ccc(O)cc1)c1cc2cc(O)ccc2oc1=O,93%,94%,68%,58%,90%,14.1,,,,,
Oc1cc(O)c2c(c1)OC(c1ccc(O)c(O)c1)C(O)C2 (stereo not drawn),,,,,,,6.8,,,,
O=C(c1ccccc1)c1cc2cc(O)ccc2oc1=O,86%,95%,88%,39%,,11.5,,40%,inactive,,
Cc1cccc2cc(C(=O)c3ccc(O)cc3)c(=O)oc12,101%,82%,87%,45%,90%,10.9,,40%,,,
O=C(c1ccc(O)cc1)c1cc2cc(Br)ccc2oc1=O,104%,93%,95%,28%,90%,9.5,,,,,
O=C(c1ccc(O)c(O)c1)c1cc2cc(Br)cc(O)c2oc1=O,71%,23%,64%,100%,,8.8,,,,,
O=C(c1ccc(O)c(O)c1)c1cc2cccc(O)c2oc1=O,63%,68%,49%,75%,,8.1,,,,,
O=C(c1ccc(O)cc1)c1cc2ccccc2oc1=O,44%,60%,76%,26%,,9.2,,,,,
O=C(c1ccc(O)c(O)c1)c1cc2cc(Br)ccc2oc1=O,92%,100%,102%,100%,,,,,inactive,inactive,13
